Data reported in ChEMBL document CHEMBL3813690, “Synthesis and Th1-immunostimulatory activity of α-galactosylceramide analogues bearing a halogen-containing or selenium-containing acyl chain” (Bioorg Med Chem, 2016).
Calls of active or inactive are those of the source. No cut-off for these calls is given here.

Assays:
Type in all cases: cell-based
Mus musculus [1] = species on record: Mus musculus; assay: Activity at CD1d in C57BL/6 mouse splenocytes assessed as production of IFN-gamma at 10 to 1000 nM after 48 hrs by ELISA
Summary of the method: (§1)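 Freshly prepared mouse splenocytes, washed three times by centrifugation in medium, counted in Türk's solution, seeded at 3 × 10⁵ cells/well in RPMI1640 with 10% FBS and 1% penicillin–streptomycin. Ligands dissolved in pyridine (1 mg/mL stock), diluted in medium to final 10, 30, 100, 300 and 1000 nM. Incubated 48 h at 37 °C; supernatant IFN-γ and IL-4 measured by ELISA. KRN7000 as positive control.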

Mus musculus [2] = species on record: Mus musculus; assay: Activity at CD1d in C57BL/6 mouse splenocytes assessed as production of IL4 at 10 to 1000 nM after 48 hrs by ELISA; summary of the method: as §1
Mus musculus [3] = species on record: Mus musculus; assay: Activity at CD1d in C57BL/6 mouse splenocytes assessed as production of IL4 at 100 nM after 48 hrs by ELISA relative to KRN7000; summary of the method: as §1
Mus musculus [4] = species on record: Mus musculus; assay: Activity at CD1d in C57BL/6 mouse splenocytes assessed as ratio of IFN-gamma production to IL4 production at 100 nM after 48 hrs by ELISA; summary of the method: as §1
Mus musculus [5] = species on record: Mus musculus; assay: Activity at CD1d in C57BL/6 mouse splenocytes assessed as production of IFN-gamma at 100 nM after 48 hrs by ELISA relative to KRN7000; summary of the method: as §1

SMILES	Activity (Mus musculus [1])	Activity (Mus musculus [2])	Activity (Mus musculus [3]) [%]	Ratio (Mus musculus [4])	Activity (Mus musculus [5]) [%]
CCCCCCCCCCCCCC[C@@H](O)[C@@H](O)[C@H](CO[C@H]1O[C@H](CO)[C@H](O)[C@H](O)[C@H]1O)NC(=O)CCCCCCCCCCCCCCCCCCCCCCCCCl	Active	Active	18	3.8	68
CCCCCCCCCCCCCC[C@@H](O)[C@@H](O)[C@H](CO[C@H]1O[C@H](CO)[C@H](O)[C@H](O)[C@H]1O)NC(=O)CCCCCCCCCCCCCCCC[Se]CCCCCCCC	Active	Active	35	2.9	103
CCCCCCCCCCCCCCCCCCCCCCCCCC(=O)N[C@@H](CO[C@H]1O[C@H](CO)[C@H](O)[C@H](O)[C@H]1O)[C@H](O)[C@H](O)CCCCCCCCCCCCCC	–	Active	–	–	–
CCCCCCCCCCCCCC[Se]CCCCCCCCCCC(=O)N[C@@H](CO[C@H]1O[C@H](CO)[C@H](O)[C@H](O)[C@H]1O)[C@H](O)[C@H](O)CCCCCCCCCCCCCC	Active	Active	39	3.3	130
CCCCCCCCCCCCCC[C@@H](O)[C@@H](O)[C@H](CO[C@H]1O[C@H](CO)[C@H](O)[C@H](O)[C@H]1O)NC(=O)CCCCCCCCCCCCCCCCCCCCCCCCF	Active	Active	21	5	104
CCCCCCCCCCCCCC[C@@H](O)[C@@H](O)[C@H](CO[C@H]1O[C@H](CO)[C@H](O)[C@H](O)[C@H]1O)NC(=O)CCCCCCCCCCCCCCCCCCCCCCCCBr	Active	Active	19	4.4	84
